Laboratory results: ChEMBL document CHEMBL4828745, “Discovery and Structure-Activity Relationships of Quinazolinone-2-carboxamide Derivatives as Novel Orally Efficacious Antimalarials” (J Med Chem, 2021)

What was measured:
Plasmodium falciparum [1] = test: Antiplasmodial activity against asexual blood stage Plasmodium falciparum 3D7 (MR4) infected in erythrocytes assessed as parasite clearance time for 99.9% organism; format: functional
Summary of the method: (§1)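 Samples taken every 24 h and washed free of drug. Viable parasites counted by limiting dilution: 3-fold serial dilutions, four independent series, growth scored at 21 days and confirmed at 28 days.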

[2] = Intrinsic clearance in human hepatocytes measured per 10^6 cells at 0.25 uM by LC-MS analysis; format: ADME, cell-based, Hepatocyte; conditions: read-out: CLH
Summary of the method: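 Compound at 0.25 μM incubated with cryopreserved human or rat hepatocytes (1×10^6 cells/mL) in Krebs–Henseleit buffer at 37 °C. Quenched with acetonitrile containing diazepam. LC-MS quantitation. CLint from the first-order degradation rate constant.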

CYP2C9 = CYP2C9 (Homo sapiens, UniProt P11712); test: Inhibition of CYP2C9 (unknown origin) at 10 uM by UPLC-MS analysis relative to control; format: ADME
Sequence of CYP2C9 (P11712 whole entry): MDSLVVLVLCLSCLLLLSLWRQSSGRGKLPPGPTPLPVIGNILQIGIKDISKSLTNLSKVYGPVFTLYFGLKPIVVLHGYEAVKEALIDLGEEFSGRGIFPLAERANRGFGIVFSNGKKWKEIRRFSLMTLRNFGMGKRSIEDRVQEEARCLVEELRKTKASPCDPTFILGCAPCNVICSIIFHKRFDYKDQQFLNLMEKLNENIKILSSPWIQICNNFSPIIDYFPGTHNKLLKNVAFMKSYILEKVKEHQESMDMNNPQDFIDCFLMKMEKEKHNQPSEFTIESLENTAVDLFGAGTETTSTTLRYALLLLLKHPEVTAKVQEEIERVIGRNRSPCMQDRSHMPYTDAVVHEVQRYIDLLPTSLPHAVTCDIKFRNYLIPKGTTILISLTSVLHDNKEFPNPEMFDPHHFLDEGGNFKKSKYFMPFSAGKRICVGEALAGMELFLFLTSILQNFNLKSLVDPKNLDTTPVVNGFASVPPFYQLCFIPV
Summary of the method: (§2)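 Human liver microsomes, using a substrate-specific metabolite approach. Test compound at 1 and 10 μM. Reference inhibitors: furafylline (1A2), sulfaphenazole (2C9), quinidine (2D6), ketoconazole (3A4). Specific metabolites quantified by UPLC-MS. Percent inhibition relative to incubation without inhibitor.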

Plasmodium falciparum [3] = test: Antiplasmodial activity against asexual blood stage Plasmodium falciparum 3D7 (MR4) infected in erythrocytes assessed as parasite reduction ratio at 10 times of IC50 concentration treated up to 120 hrs measured after 21 days of serial dilution; format: functional; conditions: time hrs <=120; summary of the method: as §1
Plasmodium falciparum [4] = test: Antimalarial activity against Plasmodium falciparum Dd2 DSM265 mutant harbouring […] assessed as inhibition of parasite growth incubated for […] by [3H]hypoxanthine incorporation assay based liquid scintillation counting method; format: functional, organism-based
Summary of the method: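 Genetically engineered P. falciparum lines carried mutations introduced into the Dd2 wild-type strain, which was tested alongside them. Growth inhibition was read by [3H]hypoxanthine incorporation over 72 h. IC50 is the mean of two independent biological replicates. Chloroquine and artesunate served as controls.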

Plasmodium falciparum [5] = test: Antimalarial activity against Plasmodium falciparum Cam3.1 harbouring Pf-crt, Pf-mdrl,Pf-dhfr, Pf-dhps, pf-kelch13 mutated loci assessed as inhibition of parasite growth incubated for […] by [3H]hypoxanthine incorporation assay based liquid scintillation counting method; format: functional, organism-based
Summary of the method: (§3)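 Drug-resistant laboratory P. falciparum strains were compared against the sensitive strain NF54. Growth inhibition was read by a modified [3H]hypoxanthine incorporation assay over 72 h. IC50 is the mean of two independent biological replicates. Chloroquine and artesunate served as controls.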

[6] = Ratio of drug level in whole blood to plasma in Sprague-Dawley rat by LC-MS analysis; format: ADME, cell-free; conditions: whole blood and plasma
Summary of the method: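 Apparent whole-blood-to-plasma partitioning measured in vitro in rat blood.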

CYP1A2 = target: T1, CYP1A2 (Homo sapiens, UniProt P05177); test: Inhibition of CYP1A2 (unknown origin) at 10 uM by UPLC-MS analysis relative to control; format: ADME; summary of the method: as §2
T1 sequence (P05177 whole entry): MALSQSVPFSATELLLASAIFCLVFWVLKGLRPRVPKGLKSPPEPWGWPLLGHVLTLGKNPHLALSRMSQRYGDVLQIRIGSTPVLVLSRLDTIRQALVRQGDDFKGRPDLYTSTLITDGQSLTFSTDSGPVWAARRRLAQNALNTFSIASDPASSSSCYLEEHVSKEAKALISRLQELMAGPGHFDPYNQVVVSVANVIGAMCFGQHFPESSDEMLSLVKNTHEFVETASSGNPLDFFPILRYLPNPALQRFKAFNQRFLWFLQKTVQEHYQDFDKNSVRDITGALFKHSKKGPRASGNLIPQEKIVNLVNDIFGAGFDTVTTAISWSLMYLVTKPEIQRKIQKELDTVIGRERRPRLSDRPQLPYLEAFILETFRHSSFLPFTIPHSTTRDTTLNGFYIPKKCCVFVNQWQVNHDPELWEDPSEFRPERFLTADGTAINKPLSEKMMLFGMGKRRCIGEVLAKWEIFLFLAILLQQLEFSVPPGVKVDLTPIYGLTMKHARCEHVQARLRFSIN

[7] = Stability in Sprague-Dawley rat plasma assessed as compound remaining at 1000 ng/ml after 2 hrs by LC-MS analysis; format: ADME, cell-free; conditions: read-out: Stability
Summary of the method: (§4)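 Pooled plasma (human, 3 donors; or male Sprague Dawley rat) spiked to nominal 1000 ng/mL, with at most 0.2% DMSO and 0.4% acetonitrile final. Held at 37 °C with timed aliquots. LC-MS against matrix standards with diazepam internal standard. Percent remaining is relative to the 5 min sample.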

[8] = Stability in human plasma assessed as compound remaining at 1000 ng/ml after 2 hrs by LC-MS analysis; format: ADME, cell-free; conditions: read-out: Stability; summary of the method: as §4
[9] = Kinetic solubility of the compound in pH 6.5 phosphate buffer by nephelometry; format: physicochemical; conditions: read-out: Kinetic_solubility
Summary of the method: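 DMSO stock spiked into pH 6.5 phosphate buffer (1% DMSO final). After 30 min, solubility range estimated by nephelometry.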

Plasmodium falciparum [10] = test: Antimalarial activity against Plasmodium falciparum TM90C2b harbouring Pf-crt, Pf-mdrl,Pfd-hfr, Pf-cytbQ0 mutated loci assessed as inhibition of parasite growth incubated for […] by [3H]hypoxanthine incorporation assay based liquid scintillation counting method; format: functional, organism-based; summary of the method: as §3
[11] = Intrinsic clearance in human liver microsomes at […] by LC-MS/MS analysis; format: ADME, Microsome
Summary of the method: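 Liver microsomes (human, mouse or rat) at 0.4 mg/mL protein, 37 °C, with an NADPH-regenerating system. Compound at 0.25 or 0.5 μM. Acetonitrile/diazepam quench, LC-MS quantitation. CLint from the first-order degradation rate constant.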

CCc1cccc(CNC(=O)c2nc3cccc(COCc4ccc(C(=O)O)cc4)c3c(=O)[nH]2)c1
Time (Plasmodium falciparum [1]): 32 h
hepatocyte CLint at 0.25 µM [2]: 15 µL/min/1e6 cells
inhibition at 10 µM (CYP2C9): 55%
Ratio (Plasmodium falciparum [3]): 4.6
IC50 (Plasmodium falciparum [4]): 23 nM
IC50 (Plasmodium falciparum [5]): 31 nM
blood plasma ratio [6]: 0.62
inhibition at 10 µM (CYP1A2): < 10%
remaining at 2 h, 1000 ng/ml [7]: 93.4%
remaining at 2 h, 1000 ng/ml [8]: 100%
solubility kinetic [9]: < 1.6 µg/mL
IC50 (Plasmodium falciparum [10]): 24 nM
CLH [11]: 35 uL/ml.millig
